# Measured values published in paper PMC3483416 (Archives of biochemistry and biophysics, 2012).
# Read-outs that look alike come from different tables or passages of the source.
# How the values were obtained:
# [1] = Analytical light scattering; type: physicochemical; conditions: for Mw (weighted-average molar mass): 50μM loaded, Superdex 200, 10°C; for P (population of species): integration of elution peak
# In short: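 Full-length His-tagged human BclXL, 50 μM starting concentration, run on Superdex 200 SEC at 1 ml/min and 10 °C in 50 mM buffer (pH 4–10) with 100 mM NaCl, 1 mM EDTA and 5 mM β-mercaptoethanol. Inline triple-angle SLS, 90° DLS and refractive-index concentration detection. Mw, Mn and Rg from Zimm treatment; Rh from autocorrelation fit. Errors one SD, ≥3 independent runs.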
# ITC: binding = assay: ITC: binding
# In short: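 25 × 10 μl injections of 50 μM full-length BclXL into a cell of 2 mM TOCL/DHPC bicelles (1:4 molar ratio, stirred 2 h at 37 °C in buffer). 25 °C; 50 mM buffer (acetate pH 4 to CAPS pH 10) with 100 mM NaCl, 1 mM EDTA and 5 mM β-mercaptoethanol. Buffer-titration heats subtracted. Kd and ΔH from a one-site fit; TΔS = ΔH − ΔG. ≥3 repeats.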
# [2] = ANS fluorescence in the presence of BclXL; type: binding; conditions: for ANS fluorescence enhancement: 5μM BclXL, excess ANS, excitation 375nm, 25 °C
# In short: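 Full-length human BclXL (residues 1–233, N-His, E. coli-expressed, Ni-NTA purified) at 5 μM with excess ANS in 50 mM acetate pH 4, phosphate pH 6, Tris pH 8 or CAPS pH 10. 25 °C; excitation 375 nm; emission 400–600 nm; 2.5-nm bandwidths. ANS-alone background subtracted. Enhancement = (Φ−Φo)/Φo × 100%, where Φ is the integrated spectral area. At least three repeats.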
# Near-UV CD of BclXL = type: physicochemical; conditions: 30μM BclXL, 25°C
# In short: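 Near-UV spectra recorded on 30 μM His-tagged full-length human BclXL in 50 mM acetate pH 4, phosphate pH 6, Tris pH 8 or CAPS pH 10. 25 °C; 10-mm quartz cuvette; 260–340 nm; 2-nm slit; 10 nm/min. Spectra normalized against buffer references. At least three repeats.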
# [3] = type: physicochemical; conditions: 50μM BclXL, 1°C/min
# [4] = Steady-state intrinsic tryptophan fluorescence of BclXL; type: physicochemical; conditions: 5μM BclXL, excitation 290nm, 25 °C
# In short: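 Tryptophan emission of 5 μM full-length human BclXL (N-His, E. coli-expressed) alone in 50 mM acetate pH 4, phosphate pH 6, Tris pH 8 or CAPS pH 10. 25 °C, 10-mm cuvette; excitation 290 nm; emission scanned 300–500 nm; 2.5-nm bandwidths. Spectra corrected against buffer reference. At least three repeats.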
# [5] = Multimer, pH 10, ± SD, n at least 3
# [6] = Polymer, pH 6, ± SD, n at least 3
# [7] = Polymer, pH 8, ± SD, n at least 3
# [8] = Polymer, pH 10, ± SD, n at least 3
substance,measurement,setting,value
"full-length BclXL: Full-length human BclXL (residues 1-233), N-terminal His-tag, expressed in Escherichia coli",Mn (number-average molar mass),[1]; [5],448 ± 23 kD
same,Mw/Mn,[1]; [5],1.03 ± 0.01
same,Rg (weighted-average radius of gyration),[1]; [5],131 ± 5 Å
same,Rg/Rh,[1]; [5],1.21 ± 0.01
same,Rh (weighted-average hydrodynamic radius),[1]; [5],108 ± 4 Å
same,Mw (weighted-average molar mass),"[1]; Polymer, pH 6, phosphate, ± SD, n at least 3",3521 ± 292 kD
same,P (population of species),"[1]; Polymer, pH 6",21%
same,Mn (number-average molar mass),[1]; [6],3101 ± 201 kD
same,Mw/Mn,[1]; [6],1.13 ± 0.03
same,Rg (weighted-average radius of gyration),[1]; [6],230 ± 12 Å
same,Rg/Rh,[1]; [6],1.22 ± 0.02
same,Rh (weighted-average hydrodynamic radius),[1]; [6],187 ± 9 Å
same,Mw (weighted-average molar mass),"[1]; Polymer, pH 8, Tris, ± SD, n at least 3",3729 ± 246 kD
same,P (population of species),"[1]; Polymer, pH 8",37%
same,Mn (number-average molar mass),[1]; [7],3226 ± 236 kD
same,Mw/Mn,[1]; [7],1.15 ± 0.02
same,Rg (weighted-average radius of gyration),[1]; [7],218 ± 12 Å
same,Rg/Rh,[1]; [7],1.15 ± 0.03
same,Rh (weighted-average hydrodynamic radius),[1]; [7],188 ± 11 Å
same,Mw (weighted-average molar mass),"[1]; Polymer, pH 10, CAPS, ± SD, n at least 3",3189 ± 229 kD
same,P (population of species),"[1]; Polymer, pH 10",36%
same,Mn (number-average molar mass),[1]; [8],3018 ± 212 kD
same,Mw/Mn,[1]; [8],1.06 ± 0.02
same,Rg (weighted-average radius of gyration),[1]; [8],232 ± 13 Å
same,Rg/Rh,[1]; [8],1.14 ± 0.02
same,Rh (weighted-average hydrodynamic radius),[1]; [8],202 ± 7 Å
same,mass of megamer,[1]; acidic conditions (pH 4),"~ 34,000 kD"
same,monomeric units in megadalton oligomer,[1]; acidic conditions (pH 4),more than 1000 monomeric units
same,Mw/Mn,"[1]; megadalton oligomer, pH 4, text",< 1.05
same,Mw/Mn,[1]; monomeric and dimeric forms,< 1.05
same,Rg/Rh,[1]; multimer and polymer,> 1.05
same,mass of monomer,[1]; pH 6 and higher,~ 31 kD
same,TΔS,"ITC: binding; pH 4, acetate, 25 °C, TΔS=ΔH-ΔG, ± SD, n at least 3",-53.73 ± 4.1 kcal/mol
same,ΔH,"ITC: binding; pH 4, acetate, 25 °C, ± SD, n at least 3",-63.00 ± 4.2 kcal/mol
same,ΔG,"ITC: binding; pH 4, acetate, 25 °C, ΔG=RTlnKd, ± SD, n at least 3",-9.26 ± 0.1 kcal/mol
same,"binding to TOCL/DHPC bicelles, in words",ITC: binding; pH 4-10,only under acidic conditions
same,ANS emission maximum upon binding to BclXL,[2]; blue-shifted from 515nm in water,around 475 nm
same,ANS fluorescence enhancement,[2]; pH 4,~15 fold
same,ANS fluorescence enhancement,[2]; pH 6,2 fold
same,ANS fluorescence enhancement,[2]; pH 8,about 5 fold
same,ANS fluorescence enhancement,[2]; pH 10,about 5 fold
same,near-UV CD signal,Near-UV CD of BclXL; acidic pH (pH 4),substantially attenuated
same,near-UV CD signal,Near-UV CD of BclXL; alkaline conditions (pH 8 and 10),also attenuated
same,near-UV CD signal,Near-UV CD of BclXL; pH 6,strong near-UV CD signal
same,melting temperature (no melting transition up to),"[3]; pH 4, 50mM buffer, 3atm",> 120 °C
same,"melting temperature (Tm), first transition","[3]; pH 6, attributed to dissociation of dimer into monomers",around 55 °C
same,"melting temperature (Tm), second transition","[3]; pH 6, attributed to unfolding of monomers",~70 °C
same,"melting temperature (Tm), first transition","[3]; pH 10, dissociation of dimer into monomers",around 60 °C
same,"melting temperature (Tm), second transition","[3]; pH 10, unfolding of monomers",~90 °C
same,intrinsic fluorescence vs pH,"[4]; pH 4, 6, 8, 10","drops as the pH changes from 4 to 6, it undergoes substantial enhancement at pH 8 only to drop again at pH 10"
same,tryptophan emission maximum,[4]; pH-independent,around 338 nm
